# Assay outcomes deposited in PubChem by several laboratories.
# Platelet DG rel = inhibitors of platelet dense granule secretion, primary screen, cell-based, MLPCN, human platelets; human platelet-rich plasma, SFLLRN dense granule ATP release, luminescence; inhibition, %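 (compounds screened at 7.5 µM in platelet-rich plasma)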; actives 0.22% (n = 300,000);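 active = mean replicate score, as percent of positive control, at or above 50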
# STAT1 inh = STAT1 signaling inhibitors, primary screen, cell-based, HTS, luciferase reporter; actives 0.35% (n = 200,000); AID 920, 2007; NIH 3T3 STAT1-luciferase reporter, IFN-gamma, luminescence; inhibition, % at 5.5 µM;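 active = inhibition above a set limit, the mean inhibition across all tested compounds plus 3 SD, cut at about 34% in these data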
# PERK inhibitor = block of dimerizer-induced PERK translation repression, primary screen, PERK inhibitor project, CHO PERK-DD cells, SEAP luminescence, HTS; Eukaryotic translation initiation factor 2-alpha kinase 3 (Homo sapiens), Q9NZJ5; CHO PERK-DD fusion, SEAP luminescence translation reporter; inhibition, % at 5.6 µM; actives 0.17% (n = 220,000);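 active = inhibition above the mean inhibition of all tested compounds plus 3 SD, set separately per screening campaign, cut at about 2.9% in these data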;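 note: PERK kinase domain activated by AP20187 dimerizer at 100 nM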
# Target sequence (Q9NZJ5 whole entry, looked up, the tested form may be a part): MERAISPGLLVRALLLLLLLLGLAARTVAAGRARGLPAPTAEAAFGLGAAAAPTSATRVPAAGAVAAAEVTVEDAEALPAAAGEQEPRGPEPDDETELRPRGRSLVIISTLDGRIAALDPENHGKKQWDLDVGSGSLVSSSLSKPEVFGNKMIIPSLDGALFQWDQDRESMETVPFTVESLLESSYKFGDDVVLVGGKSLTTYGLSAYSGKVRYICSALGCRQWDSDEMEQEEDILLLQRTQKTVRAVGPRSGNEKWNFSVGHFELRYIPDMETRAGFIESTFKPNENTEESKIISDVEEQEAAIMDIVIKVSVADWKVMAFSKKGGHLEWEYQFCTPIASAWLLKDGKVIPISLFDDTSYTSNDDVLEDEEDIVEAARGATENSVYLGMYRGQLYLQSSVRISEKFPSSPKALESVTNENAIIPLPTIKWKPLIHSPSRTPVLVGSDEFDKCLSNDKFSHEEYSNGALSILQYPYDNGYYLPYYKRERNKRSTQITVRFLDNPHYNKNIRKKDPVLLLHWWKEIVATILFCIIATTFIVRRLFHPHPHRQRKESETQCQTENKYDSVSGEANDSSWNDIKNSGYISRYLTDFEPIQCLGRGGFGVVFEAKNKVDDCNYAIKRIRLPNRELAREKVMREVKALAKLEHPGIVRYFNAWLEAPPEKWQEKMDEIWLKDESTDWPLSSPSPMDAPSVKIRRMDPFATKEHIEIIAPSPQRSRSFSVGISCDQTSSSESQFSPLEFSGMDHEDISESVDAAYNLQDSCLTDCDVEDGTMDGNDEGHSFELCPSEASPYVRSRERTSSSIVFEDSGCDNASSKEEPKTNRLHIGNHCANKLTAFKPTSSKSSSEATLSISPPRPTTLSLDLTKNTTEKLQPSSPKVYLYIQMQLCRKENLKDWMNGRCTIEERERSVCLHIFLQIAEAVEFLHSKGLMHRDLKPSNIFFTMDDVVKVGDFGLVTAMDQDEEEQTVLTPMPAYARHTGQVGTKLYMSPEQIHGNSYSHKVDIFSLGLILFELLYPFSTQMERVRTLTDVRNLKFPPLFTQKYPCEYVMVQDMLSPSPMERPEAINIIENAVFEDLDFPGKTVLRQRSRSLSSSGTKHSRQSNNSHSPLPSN
# STAT3 activator = IL-6 driven STAT3 reporter potentiators, primary screen, U3A cells, luciferase, luminescence, MLSCN library | activation (% of control), % at 5.6 µM | IL-6 STAT3-luciferase reporter; 100% = signal with IL-6 EC80 alone | actives 0.91% (n = 190,000);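 active = activation above the screen-wide mean of compound activation plus 3 SD, cut at about 130% in these data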
#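 System – human U3A cells carrying STAT3-luciferase construct · Probe or stimulus – Interleukin-6, 33 ng/mL · Schedule – compound 1 h, then IL-6 6 h at 37 °C · Signal – luminescence from STAT3-driven luciferase reporter · Evaluation – percent of IL-6-only median luminescence · Benchmarks – IL-6-only high control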
# STAT3 inh-1 = IL-6 driven STAT3 reporter inhibitors, primary screen, U3A cells, luciferase, luminescence, MLSCN library. IL-6 STAT3-luciferase reporter; host cell line lacks STAT1. inhibition, % at 5.5 µM. actives 0.89% (n = 190,000). AID 862, 2007;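 active = inhibition above the mean inhibition across all screened compounds plus 3 SD, cut at about 44% in these data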
# STAT3 inh-2 = STAT3 reporter inhibitors, retest of hits, confirmation, U3A cells, luciferase, luminescence | shares compounds with STAT3 inh-1 | IL-6 STAT3 luciferase reporter; cell line lacks STAT1 | inhibition, % at 5.7 µM | actives 45% (n = 1,200) | AID 1265, 2008;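 active = inhibition above the hit cutoff computed for the primary STAT3 screen, cut at about 44% in these data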
# NFkB inh STAT3ct = NF-kB reporter inhibitors in human cells, confirmation, counter-screen for STAT3 inhibitor project, cell-based, HEK293T, luciferase, TNF-alpha stimulus. shares compounds with STAT3 inh-1. AID 1308, 2008. TNF-alpha induced. inhibition, % at 5.7 µM. actives 36% (n = 1,200);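 active = inhibition above the mean of solvent-only control wells plus 3 SD, cutoff set per campaign, cut at about 13% in these data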
# STAT1 inh STAT3c = STAT1 reporter inhibitors, IFN-gamma induced, confirmation, counter-screen for STAT3 inhibitor project, cell-based, NIH 3T3, luciferase luminescence; shares compounds with STAT3 inh-1; NIH 3T3 STAT1-luciferase reporter; inhibition, % at 5.7 µM; actives 27% (n = 1,200); AID 1317, 2008;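 active = inhibition above the mean plus 3 SD of solvent-only control wells, limit set per screening run, cut at about 16% in these data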
# Hits are given with their value; 0 = inactive; - = no result shown. Shown are actives, neighbours in structure and some others; about 1.4% of the full set was active somewhere.
SMILES,Platelet DG rel,STAT1 inh,PERK inhibitor,STAT3 activator,STAT3 inh-1,others
CN1CCN(Cc2cc(C(C)(C)C)c(O)c(C(C)(C)C)c2)CC1,0,0,0,0,0,
CCn1nc(/C=C/c2ccccc2)nc2c(=O)n(C)c(=O)nc1-2,0,86,0,0,74,
O=C1C=Cc2ccccc2C1=O,0,0,0,141,0,
Cc1ccc2nc(N3CCC(C(=O)N4CCC5(CC4)OCCO5)CC3)sc2c1,0,0,0,0,0,
Cc1nn(Cc2ccc(Cl)cc2Cl)c(Cl)c1C(=O)O,0,0,0,0,0,
O=C1/C(=C\c2cc3c(cc2Br)OCO3)N2CCC1CC2,0,0,0,0,0,
CCN(C(C)=O)c1cccc(-c2ccnc3c(C#N)cnn23)c1,-,-,0,-,-,
NC(=S)c1cn(C2OC(CO)C(O)C2O)c2ncnc(N)c12 (stereo unspecified),0,-,3.1,-,-,
CN(C)c1ccc(/C=C/c2cc[n+](C)c3ccccc23)cc1,-,0,0,0,72,
O=C(c1ccccc1F)N1CCC2(CC1)OCCO2,0,-,-,-,-,
CC[C@@]1(O)C(=O)OCc2c1cc1n(c2=O)Cc2cc3ccccc3nc2-1,0,-,6.0,-,-,
CN(C)c1ccc(C(=O)N/N=C/C23CC[C@@H](O)CC2(O)CC[C@@H]2[C@@H]3CCC3(C)C(C4=CC(=O)OC4)CCC23O)cc1 (stereo partly specified),0,-,0,-,-,
CN1CC=C(c2c[nH]c3ccccc23)CC1,0,0,0,0,0,
CCC1(OC(=O)CN)C(=O)OCc2c1cc1n(c2=O)Cc2cc3ccccc3nc2-1 (stereo unspecified),0,-,4.9,-,-,
CN1C(=O)C(=Cc2ccc(SC3CCCCC3)o2)C(=O)N(C)C1=O,0,0,3.0,0,0,
CC[C@@]1(O)C(=O)OCc2c1cc1n(c2=O)Cc2cc3c(NC(=O)CN)cccc3nc2-1,0,-,0,-,-,
O=C(Cc1cc(=O)[nH]c(=O)[nH]1)N1CCN(CCO)CC1,-,0,0,-,-,
CCNc1nc(Cl)nc(NC(C)C)n1,56,0,0,0,0,
CCCn1ncc(CN2CCCC(C(=O)c3cccc(OC)c3)C2)c1C (stereo unspecified),0,0,0,0,0,
CC(=O)Nc1ccc(OC(=O)N(C)c2ccccc2)cc1,53,0,0,0,0,
N#CCC(=O)NN1Cc2ccccc2C1=N,0,0,0,0,0,
CCC(=NCCc1c[nH]c2ccccc12)c1c(O)n(-c2ccc(C)cc2)c(=O)[nH]c1=O,0,0,0,0,0,
O=C(C1CCN(c2nc3ccc(Br)cc3s2)CC1)N1CCC2(CC1)OCCO2,0,0,0,0,63,STAT3 inh-2=66;NFkB inh STAT3ct=0;STAT1 inh STAT3c=0
Cn1cc(C(=O)N2CCOCC2)c2ccccc21,0,0,0,0,0,
O=C(CCS(=O)(=O)c1ccc(Br)cc1)N1CCC2(CC1)OCCO2,-,48,0,0,0,
SMILES,Platelet DG rel,STAT1 inh,PERK inhibitor,STAT3 activator,STAT3 inh-1,others
COc1cc(C(O)CNC(C)C)cc(F)c1OC (stereo unspecified),0,-,-,-,-,
CCC(=NCCc1c[nH]c2ccccc12)c1c(O)n(C)c(=O)n(C)c1=O,0,0,0,0,44,STAT3 inh-2=47;NFkB inh STAT3ct=0;STAT1 inh STAT3c=20
N=c1c2c(n(Cc3ccc(Cl)cc3Cl)c3c1CCC3)CCCC2,0,0,0,0,51,
C[C@@H]1O[C@@H](O[C@H]2C[C@@H](O)[C@]3(CO)[C@H]4[C@H](O)C[C@]5(C)[C@@H](C6COC(=O)C6)CC[C@]5(O)[C@@H]4CC[C@]3(O)C2)[C@H](O)[C@H](O)[C@H]1O (stereo partly specified),0,0,0,0,56,STAT3 inh-2=0;NFkB inh STAT3ct=0;STAT1 inh STAT3c=0
CCC(=NCCc1ccccc1)c1c(O)[nH]c(=O)[nH]c1=O,73,-,0,-,-,
COc1ccc(C(=O)N2CCCC2=O)cc1,0,0,3.0,0,0,
Cc1nc2ccc(Cl)cc2c(=O)n1-c1ccc([N+](=O)[O-])cc1,0,-,-,-,-,
CC(=O)O[C@@H]1[C@H]2CC[C@@H]3[C@]1(C[C@@H](OC(C)=O)[C@@]1(O)C([C@@H]4O[C@@H]4C1(C)C)[C@]3(C)O)C[C@@]2(C)O (stereo partly specified),0,0,0,0,0,
CCN1/C(=C\C=C\C2=[N+](CC)c3ccccc3C2(C)C)C(C)(C)c2ccccc21,0,56,0,0,100,
CC[C@H]1CN(C)CCc2c([nH]c3ccccc23)C(=O)C[C@@H]1/C(=C\OC)C(=O)OC,0,-,-,-,-,
CC12CC[C@H]3[C@@H](CCC4(O)C[C@H](O)CCC34/C=N/NC(=O)c3ccc(O)cc3)C1(O)CCC2C1=CC(=O)OC1 (stereo partly specified),0,-,2.9,-,-,
Cc1ccc(OP(N)(=O)Oc2ccc(C)cc2)cc1,0,0,0,0,0,
CC(C(=O)c1c[nH]c2ccccc12)N1CCc2ccccc2C1 (stereo unspecified),0,0,0,134,0,
O=C(c1ccc(Cl)cc1)C1CCCN(Cc2ccc3nonc3c2)C1 (stereo unspecified),0,0,0,0,0,
CC(C)(C)c1cc([N+](=O)[O-])cc(C(C)(C)C)c1O,0,59,0,0,60,
O=C(c1ccc(CS(=O)(=O)c2ccc(Br)cc2)o1)N1CCC2(CC1)OCCO2,0,0,0,0,0,
c1ccc2c(CNC3CCCCC3)c[nH]c2c1,0,0,0,137,0,
CC1=C2C3OC(=O)C(C)C3CC[C@@]2(C)C=CC1=O (stereo partly specified),0,-,0,-,-,
CC12CC[C@H]3[C@@H](CCC4(O)C[C@H](O)CCC34/C=N/NC(=O)c3ccccc3O)C1(O)CCC2C1=CC(=O)OC1 (stereo partly specified),0,-,3.1,-,-,
CC(=O)c1cn(Cc2ccccc2C#N)c2ccccc12,0,0,0,0,66,STAT3 inh-2=75;NFkB inh STAT3ct=29;STAT1 inh STAT3c=21
COc1ccc(C(=O)N2CCC3(CC2)OCCO3)cc1,0,-,-,-,-,
